The target of series [1] is T1, GABA-A receptor; alpha-1/beta-3/gamma-2 (Homo sapiens, UniProt P14867+P18507+P28472).
T1 sequence (P14867 whole entry): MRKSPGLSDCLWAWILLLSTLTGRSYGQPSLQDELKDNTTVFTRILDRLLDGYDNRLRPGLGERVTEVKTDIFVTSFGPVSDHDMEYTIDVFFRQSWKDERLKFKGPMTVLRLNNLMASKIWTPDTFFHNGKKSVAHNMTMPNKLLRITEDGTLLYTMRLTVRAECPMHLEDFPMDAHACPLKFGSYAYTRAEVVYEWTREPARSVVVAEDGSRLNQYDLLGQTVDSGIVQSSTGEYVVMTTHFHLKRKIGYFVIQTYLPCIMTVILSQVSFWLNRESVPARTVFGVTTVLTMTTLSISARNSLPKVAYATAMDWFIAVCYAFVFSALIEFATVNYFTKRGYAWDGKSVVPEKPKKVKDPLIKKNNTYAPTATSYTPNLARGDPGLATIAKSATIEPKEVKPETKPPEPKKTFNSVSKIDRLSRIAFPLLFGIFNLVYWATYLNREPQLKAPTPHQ
T1 sequence (P18507 whole entry): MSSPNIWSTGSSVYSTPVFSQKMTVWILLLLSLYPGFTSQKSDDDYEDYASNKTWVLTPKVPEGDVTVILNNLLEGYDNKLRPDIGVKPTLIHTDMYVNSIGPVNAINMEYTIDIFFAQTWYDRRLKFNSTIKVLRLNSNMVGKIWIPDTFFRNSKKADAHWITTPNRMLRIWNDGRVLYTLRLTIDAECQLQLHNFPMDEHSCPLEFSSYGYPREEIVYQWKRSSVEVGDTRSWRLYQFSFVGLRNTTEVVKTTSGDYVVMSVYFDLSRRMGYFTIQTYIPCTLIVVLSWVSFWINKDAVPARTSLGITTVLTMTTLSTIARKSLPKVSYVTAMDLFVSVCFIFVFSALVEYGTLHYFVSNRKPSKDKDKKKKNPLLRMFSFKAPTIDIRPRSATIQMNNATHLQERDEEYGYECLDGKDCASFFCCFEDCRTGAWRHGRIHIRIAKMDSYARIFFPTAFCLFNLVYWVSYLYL
T1 sequence (P28472 whole entry): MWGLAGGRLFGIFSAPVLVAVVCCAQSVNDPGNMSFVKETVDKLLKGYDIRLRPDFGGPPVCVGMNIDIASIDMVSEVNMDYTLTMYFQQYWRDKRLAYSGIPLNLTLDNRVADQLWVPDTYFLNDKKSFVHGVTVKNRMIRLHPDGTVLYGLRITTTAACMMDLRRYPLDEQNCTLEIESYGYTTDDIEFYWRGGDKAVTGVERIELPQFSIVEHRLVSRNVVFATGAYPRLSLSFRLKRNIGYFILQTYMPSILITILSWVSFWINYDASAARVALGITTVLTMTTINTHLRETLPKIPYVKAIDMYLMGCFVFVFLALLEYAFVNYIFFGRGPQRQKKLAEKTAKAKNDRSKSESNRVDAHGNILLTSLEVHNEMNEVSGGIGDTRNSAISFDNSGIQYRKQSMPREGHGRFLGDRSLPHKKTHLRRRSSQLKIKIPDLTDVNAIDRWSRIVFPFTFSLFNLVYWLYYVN
Put plainly: Displacement of [3H]Ro-151788 from human recombinant GABA-Aalpha1 receptor plus beta3gamma2. It counts as protein-complex assay. In short, it runs like this:
(§1)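 Stably expressed human recombinant αxβ3γ2 GABAA receptors (x = 1, 3 or 5), benzodiazepine site. Competition against 1.8 nM [3H]Ro15-1788. IC50 for inhibition of binding converted to Ki by Cheng–Prusoff. Mean of 3–6 determinations.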

Series [2] concerns the target T2, GABA-A receptor; alpha-3/beta-3/gamma-2 (Homo sapiens, UniProt P18507+P28472+P34903).
T2 sequence (P18507 whole entry): T1 sequence (P18507 whole entry)
T2 sequence (P28472 whole entry): T1 sequence (P28472 whole entry)
T2 sequence (P34903 whole entry): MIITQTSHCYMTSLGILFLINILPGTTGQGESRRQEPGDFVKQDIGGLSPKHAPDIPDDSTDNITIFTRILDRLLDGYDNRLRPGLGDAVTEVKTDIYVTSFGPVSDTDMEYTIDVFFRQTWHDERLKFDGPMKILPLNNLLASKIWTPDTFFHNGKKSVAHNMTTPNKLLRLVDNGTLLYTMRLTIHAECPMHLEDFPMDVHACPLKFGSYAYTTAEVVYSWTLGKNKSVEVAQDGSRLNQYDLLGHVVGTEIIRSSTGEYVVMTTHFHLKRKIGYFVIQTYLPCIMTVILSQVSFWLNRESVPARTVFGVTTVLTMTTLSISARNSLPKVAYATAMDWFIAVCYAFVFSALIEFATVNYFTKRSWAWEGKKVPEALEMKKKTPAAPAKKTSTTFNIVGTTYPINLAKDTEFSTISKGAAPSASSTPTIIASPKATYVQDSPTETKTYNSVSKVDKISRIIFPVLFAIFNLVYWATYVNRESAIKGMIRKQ
Put plainly: Displacement of [3H]Ro-151788 from human recombinant GABA-Aalpha3 receptor plus beta3gamma2. The series is classed as protein-complex assay. A digest of the protocol:
as §1

For series [3], the target named is T3, GABA-A receptor; alpha-5/beta-3/gamma-2 (Homo sapiens, UniProt P18507+P28472+P31644).
T3 sequence (P18507 whole entry): T1 sequence (P18507 whole entry)
T3 sequence (P28472 whole entry): T1 sequence (P28472 whole entry)
T3 sequence (P31644 whole entry): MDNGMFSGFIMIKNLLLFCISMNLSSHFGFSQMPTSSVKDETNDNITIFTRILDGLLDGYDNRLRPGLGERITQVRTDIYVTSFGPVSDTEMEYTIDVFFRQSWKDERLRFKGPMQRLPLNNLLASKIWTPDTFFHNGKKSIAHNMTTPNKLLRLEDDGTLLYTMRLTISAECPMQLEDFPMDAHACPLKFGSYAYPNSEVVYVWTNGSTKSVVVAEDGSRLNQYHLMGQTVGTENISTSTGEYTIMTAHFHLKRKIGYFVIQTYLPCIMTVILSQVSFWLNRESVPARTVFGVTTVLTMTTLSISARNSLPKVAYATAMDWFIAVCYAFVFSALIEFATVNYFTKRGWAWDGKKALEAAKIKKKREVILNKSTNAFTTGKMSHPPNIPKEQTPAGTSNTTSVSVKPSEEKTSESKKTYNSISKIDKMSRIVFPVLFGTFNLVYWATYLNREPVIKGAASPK
Put plainly: Displacement of [3H]Ro-151788 from human recombinant GABA-Aalpha5 receptor plus beta3gamma2. It counts as protein-complex assay. A digest of the protocol:
as §1
Background: Loss of bound radioactivity is the signal in a displacement assay; it reports binding, not function.

For series [4], the target named is GABA-A receptor; alpha-1/beta-3/gamma-2 (Homo sapiens) (UniProt P14867+P18507+P28472). Put plainly: Efficacy against human recombinant GABA-Aalpha1 receptor plus beta-3-gamma-2 expressed in L(tk-) cells by whole cell patch clamp method. The series is classed as functional, cell-based. A digest of the protocol:
(§2)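 Whole-cell patch clamp on L(tk-) cells stably expressing α1β3γ2 or α3β3γ2 GABAA receptors. Test compound modulation of current evoked by a sub-maximal (EC20) GABA concentration. Means of at least seven independent experiments.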
In general terms: Patch clamp records ionic current or voltage across a cell membrane.

Series [5] addresses GABA-A receptor; alpha-3/beta-3/gamma-2 (Homo sapiens) (UniProt P18507+P28472+P34903). Briefly: Efficacy against human recombinant GABA-Aalpha3 receptor plus beta-3-gamma-2 expressed in L(tk-) cells by whole cell patch clamp method. It counts as functional, cell-based. A digest of the protocol:
as §2

Series [6] addresses GABA-A receptor; alpha-5/beta-3/gamma-2 (Homo sapiens) (UniProt P18507+P28472+P31644). Briefly: Efficacy against human recombinant GABA-Aalpha5 receptor plus beta-3-gamma-2 expressed in L(tk-) cells by whole cell patch clamp method. It counts as functional, cell-based. In short, it runs like this:
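Human α5β3γ2 GABA-A receptors stably expressed in L(tk-) cells; whole-cell patch clamp recording. Test compound applied against the current evoked by a sub-maximal GABA concentration (EC20), and efficacy expressed as the change in that current. Values are means of at least seven independent experiments.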

A short description of series [7]: Bioavailability in rat. The series is classed as ADME, organism-based. The following applies: in vivo.
Series [8] is described as follows: Plasma clearance in rat. The series is classed as ADME, organism-based.
The nature of series [9]: Half life in rat. It counts as ADME, organism-based. The following applies: in vivo.
The target of series [10] is T4, GABA-A receptor; anion channel (Rattus norvegicus) (UniProt O09028+P15431+P18506+P18508+P19969+P20236+P23574+P23576+P28471+P28473+P30191+P62813+P63079+P63138+Q91ZM7+Q9ES14). Put plainly: Displacement of [3H]Ro-151788 from GABA-Aalpha receptor in rat po. The series is classed as functional.
Series [11] relates to Rattus norvegicus. Briefly: Anxiolytic activity in rat elevated plus maze assay at 3 mg/kg, po. It counts as functional, organism-based. On the set-up: dose 3 mg/kg.
Series [12] addresses T4, GABA-A receptor; anion channel (Rattus norvegicus). Put plainly: Receptor occupancy at BZ site of GABA-Aalpha receptor in rat at 3 mg/kg, po. It counts as functional, organism-based. On the set-up: dose 3 mg/kg.
The test system of series [13] is Rattus norvegicus. Put plainly: Activity in rat beam walking assay at 100 mg/kg, po. The series is classed as functional, organism-based. On the set-up: dose 100 mg/kg.

Active and inactive are the calls of the source.

One may read the Ki as the equilibrium dissociation constant of an inhibitor or competing ligand from its target. One may read the bioavailability as dose-corrected exposure relative to a reference, in per cent. As a reminder, the clearance is the rate of elimination divided by the concentration. Usually half-life stands for the time needed for the level to fall by half in the phase considered. Low readings indicate fast loss, high ones slow loss.

Take `CCn1ccn2c(-c3ccc(F)c(-c4ccc(F)cc4C#N)c3)cnc2c1=O`: the results for the Ki in [1], in series [2] and in [3] were 0.28 nM, 0.9 nM and 0.15 nM, respectively. Further, the Efficacy is -8% in [4], 43% in series [5] and -4% in series [6]. Moreover, the bioavailability in [7] is 38%. This compound yielded a clearance in [8] of 17 mL/min/kg. In addition, in series [9], the half-life was 5 h. In [10], this compound gave an ID50 of 0.7 mg/kg. Moreover, the outcome in series [11] was Active. In [12], this compound gave an Activity of 86%. The outcome in series [13] was inactive.

Consider `Cn1ncn2c(-c3ccc(F)c(-c4ccc(F)cc4C#N)c3)cnc2c1=O`, for which the Ki in [1] amounted to 6.5 nM; in series [2], 4.7 nM; in series [3] it was 2.3 nM. Further, the figures for the Efficacy in [4] and in [5] were -9% and 1%, respectively.

As to `Cn1ccn2c(-c3ccc(F)c(-c4ccccc4C#N)c3)cnc2c1=O`, the Ki in [1] was 0.53 nM; in series [2] it was 0.7 nM; in series [3], 0.1 nM. The Efficacy in series [4] worked out at 27%; in series [5], 51%.

With `CCn1ncn2c(-c3ccc(F)c(-c4ccc(F)cc4C#N)c3)cnc2c1=O`, the Ki in series [1] amounted to 2.4 nM; in series [2], 3.4 nM; in series [3], 0.95 nM. The Efficacy in [4] is -19%; in series [5] it was -7%.

For the compound `CC(C)(O)c1ccn2c(-c3ccc(F)c(-c4cccnc4)c3)cnc2n1`, the Ki in series [1] is 1.4 nM; in series [3] it was 0.52 nM.

As to `Cn1ccn2c(-c3ccc(F)c(-c4c(F)cccc4C#N)c3)cnc2c1=O`, the inhibition constant (Ki) in [1] came out at 0.16 nM; in series [2] it was 0.59 nM; in series [3] it was 0.19 nM. The results for the Efficacy in series [4] and in series [5] were 3% and 28%, respectively.

As to `Cn1cnn2c(-c3ccc(F)c(-c4ccc(F)cc4C#N)c3)cnc2c1=O`, the Ki in series [1] was 2.5 nM; in [2], 4.6 nM; in series [3], 4.8 nM. Further, the Efficacy in [4] is -46%.

On to `Cn1ccn2c(-c3ccc(F)c(-c4ccc(F)cc4C#N)c3)cnc2c1=O`, for which the Ki in series [1] turned out to be 0.7 nM; in [2], 1.9 nM; in series [3] it was 0.39 nM. Also, the Efficacy in [4] is -27%; in [5] it was 44%.

For the compound `CC(C)(O)c1cnn2c(-c3ccc(F)c(-c4c(F)cccc4C#N)c3)cnc2n1`, the Ki in series [1] came out at 0.6 nM; in [2], 1.5 nM; in series [3] it was 0.9 nM. The Efficacy in [4] came out at 4%; in [5] it was 65%; in series [6] it was 44%.
